Tests used:
Histone deacetylase 4 [1] = biological target: T1, Histone deacetylase 4 (Homo sapiens, UniProt P56524); assay: Inhibition of HDAC4 (unknown origin) using Boc Lys(TFA) as substrate by fluorogenic assay
Summary of the method: (§1)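 Biochemical HDAC isoform assay with the artificial fluorogenic substrate Boc-Lys-(TFA)-AMC, which is specific to class IIa enzymes and HDAC8. IC50 taken as the geometric mean of three experiments.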

Histone deacetylase 5 = Histone deacetylase 5 (Homo sapiens, UniProt Q9UQL6); assay: Inhibition of HDAC5 (unknown origin) using Boc Lys(TFA) as substrate by fluorogenic assay; summary of the method: as §1
[2] = biological target: T2, Protein deacetylase HDAC6 (Homo sapiens, UniProt Q9UBN7); assay: Inhibition of HDAC6 (unknown origin) expressed in human HEK-Freestyle cells using Boc-Lys(Ac) as substrate by fluorogenic assay; type: cell-based
T2 sequence (Q9UBN7 whole entry): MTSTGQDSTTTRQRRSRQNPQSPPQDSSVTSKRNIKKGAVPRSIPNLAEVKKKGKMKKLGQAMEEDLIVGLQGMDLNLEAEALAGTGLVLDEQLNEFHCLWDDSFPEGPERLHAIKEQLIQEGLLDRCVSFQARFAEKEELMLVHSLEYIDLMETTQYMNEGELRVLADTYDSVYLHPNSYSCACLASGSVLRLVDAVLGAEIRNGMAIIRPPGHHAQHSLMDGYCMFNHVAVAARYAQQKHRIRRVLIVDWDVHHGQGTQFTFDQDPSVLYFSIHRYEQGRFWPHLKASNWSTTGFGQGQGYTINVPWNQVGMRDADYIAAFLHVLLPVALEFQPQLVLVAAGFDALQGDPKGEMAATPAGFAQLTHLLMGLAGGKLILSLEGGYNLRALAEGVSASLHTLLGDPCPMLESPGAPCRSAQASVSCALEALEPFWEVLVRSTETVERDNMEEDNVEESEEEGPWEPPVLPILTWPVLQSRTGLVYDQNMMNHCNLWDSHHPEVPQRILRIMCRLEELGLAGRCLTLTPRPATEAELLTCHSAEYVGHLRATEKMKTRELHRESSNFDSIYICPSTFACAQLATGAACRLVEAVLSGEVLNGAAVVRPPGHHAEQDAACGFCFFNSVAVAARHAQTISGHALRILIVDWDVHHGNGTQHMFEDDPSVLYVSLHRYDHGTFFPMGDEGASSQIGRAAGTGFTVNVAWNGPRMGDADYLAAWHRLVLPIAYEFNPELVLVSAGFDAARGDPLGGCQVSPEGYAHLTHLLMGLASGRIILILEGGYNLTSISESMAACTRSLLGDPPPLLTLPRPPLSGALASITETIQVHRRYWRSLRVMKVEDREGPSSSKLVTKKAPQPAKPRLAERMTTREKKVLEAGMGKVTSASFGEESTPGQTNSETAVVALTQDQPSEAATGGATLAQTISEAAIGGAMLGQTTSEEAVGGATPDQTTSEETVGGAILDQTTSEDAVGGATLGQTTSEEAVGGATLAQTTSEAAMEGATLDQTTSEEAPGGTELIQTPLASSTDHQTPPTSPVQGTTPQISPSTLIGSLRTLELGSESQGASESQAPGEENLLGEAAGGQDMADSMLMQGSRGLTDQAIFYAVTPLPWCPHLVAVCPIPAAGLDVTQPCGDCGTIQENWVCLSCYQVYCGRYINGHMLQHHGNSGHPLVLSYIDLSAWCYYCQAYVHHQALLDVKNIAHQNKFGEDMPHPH
Summary of the method: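 HDAC6 was supplied as lysate of HEK cells overexpressing the enzyme. Activity was read with the class I/IIb-specific fluorogenic substrate Boc-Lys-(Ac)-AMC. IC50 is the geometric mean of three experiments.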

[3] = Inhibition of Class 1/2b HDAC in human Jurkat E6.1 cells using Boc-Lys-(Ac)-AMC as substrate by fluorogenic assay; type: cell-based
Summary of the method: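 Whole-cell assay in Jurkat E6.1 cells with artificial fluorogenic substrates: Boc-Lys-(TFA)-AMC for class IIa/HDAC8 activity, which in this line is mostly HDAC4, and Boc-Lys-(Ac)-AMC for class I/IIb activity. IC50 given as the geometric mean of three experiments.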

Histone deacetylase 4 [4] = biological target: T1, Histone deacetylase 4; assay: Inhibition of human recombinant HDAC4 at 10 uM incubated for 30 mins by fluorometry
Summary of the method: (§2)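 Broad selectivity panel of binding, cellular, functional and enzymatic assays run by a contract lab. Each test was done at a single 10 μM concentration and reported as percent inhibition.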

[5] = biological target: T3, Muscarinic acetylcholine receptor M3 (Homo sapiens, UniProt P20309); assay: Displacement of [3H]4-DAMP from human recombinant M3 receptor at 10 uM incubated for 1 hr by radiometric scintillation counting analysis; summary of the method: as §2
Target sequence in this assay (P20309 whole entry, looked up): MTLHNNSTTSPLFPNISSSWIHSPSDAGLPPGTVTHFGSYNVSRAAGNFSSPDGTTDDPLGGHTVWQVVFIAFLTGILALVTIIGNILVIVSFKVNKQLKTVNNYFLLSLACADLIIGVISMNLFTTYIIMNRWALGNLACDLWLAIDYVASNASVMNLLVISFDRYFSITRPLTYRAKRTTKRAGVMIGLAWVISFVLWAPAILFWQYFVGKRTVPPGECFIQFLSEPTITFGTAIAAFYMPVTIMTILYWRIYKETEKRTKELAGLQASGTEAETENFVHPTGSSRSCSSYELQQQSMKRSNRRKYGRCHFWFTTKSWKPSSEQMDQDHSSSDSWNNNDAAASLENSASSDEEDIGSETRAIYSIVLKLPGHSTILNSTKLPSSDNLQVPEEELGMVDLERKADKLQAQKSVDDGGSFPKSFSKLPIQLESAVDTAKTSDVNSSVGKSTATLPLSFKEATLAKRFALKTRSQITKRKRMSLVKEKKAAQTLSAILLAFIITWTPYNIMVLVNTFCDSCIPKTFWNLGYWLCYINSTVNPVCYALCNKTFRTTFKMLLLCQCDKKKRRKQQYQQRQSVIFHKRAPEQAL

[6] = biological target: Muscarinic acetylcholine receptor M4 (Homo sapiens) (UniProt P08173); assay: Displacement of [3H]4-DAMP from human recombinant M4 receptor at 10 uM incubated for 1 hr by radiometric scintillation counting analysis; summary of the method: as §2
[7] = biological target: T3, Muscarinic acetylcholine receptor M3; assay: Displacement of [3H]4-DAMP from human recombinant M3 receptor incubated for 1 hr by radiometric scintillation counting analysis
Target sequence in this assay (P20309 whole entry): as the sequence (P20309 whole entry, looked up) above

[8] = Time during which drug concentration exceeds the IC50 for inhibition of human Class 2A HDAC in C57BL/6J mouse brain at 100 mg/kg, po administered via gavage by LC-MS/MS analysis; type: organism-based; details: in vivo
Summary of the method: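 Single oral gavage doses of 10, 30 or 100 mg/kg were given to C57/BL6 mice. Brain and blood were sampled from 0.25 to 12 h and compound measured by LC-MS/MS. The time that total brain exposure stayed above the class IIa cellular IC50 was then estimated.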

[9] = Unbound fraction in mouse blood by equilibrium dialysis method; type: ADME, tissue-based
Summary of the method: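 Compound added to mouse blood; unbound fraction determined by equilibrium dialysis.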

[10] = Unbound fraction in mouse brain; type: ADME, tissue-based
Summary of the method: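 Unbound fraction measured in mouse brain homogenate.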

[11] = In vivo inhibition of Class 1 HDAC in C57BL/6J mouse brain assessed as increase in H4K12 acetylation administered orally via gavage measured after 2 to 4 hrs by dot blot technique; type: organism-based; details: po, dose lower 10 mg/kg, time lower 2 hrs, dose upper 100 mg/kg, time upper 4 hrs
Summary of the method: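 Mice received single oral gavage doses of 10, 30 or 100 mg/kg, and brains were sampled from 0.25 to 12 h. Brain compound levels were measured by LC-MS/MS. Dot blots read H4K12 acetylation normalized to histone H4, or pan-acetyl-lysine normalized to tubulin.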

[12] = Stability of the compound in 10% (w/v) hydroxypropyl-beta-cyclodextrin in 50 mM citrate buffer at pH 5 measured over 30 days; type: physicochemical; details: pH 5, 720 h, time 30 day
[13] = Toxicity in CBAxC57BL/6J mouse assessed as effect on body temperature at 10 to 100 mg/kg, po bid for 14.5 days; type: organism-based; details: in vivo, 348 h, dose 10-100 mg/kg, time 14.5 day
Summary of the method: (§3)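 R6/2 HD mice and wild-type littermates, male and female, were dosed orally b.i.d. at 10, 30 or 100 mg/kg or with vehicle for 14.5 days. Vehicle was 10% (w/v) hydroxypropyl-β-cyclodextrin in 50 mM citrate buffer. Body weight, body temperature, passive observations and active manipulation scores were recorded. Blood and brain were collected 2 h after the final dose.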

[14] = Toxicity in CBAxC57BL/6J mouse assessed as effect on flat body posture at 10 to 100 mg/kg, po bid for 14.5 days; type: organism-based; details: in vivo, 348 h, dose 10-100 mg/kg, time 14.5 day; summary of the method: as §3

T1 sequence (P56524 whole entry, canonical isoform): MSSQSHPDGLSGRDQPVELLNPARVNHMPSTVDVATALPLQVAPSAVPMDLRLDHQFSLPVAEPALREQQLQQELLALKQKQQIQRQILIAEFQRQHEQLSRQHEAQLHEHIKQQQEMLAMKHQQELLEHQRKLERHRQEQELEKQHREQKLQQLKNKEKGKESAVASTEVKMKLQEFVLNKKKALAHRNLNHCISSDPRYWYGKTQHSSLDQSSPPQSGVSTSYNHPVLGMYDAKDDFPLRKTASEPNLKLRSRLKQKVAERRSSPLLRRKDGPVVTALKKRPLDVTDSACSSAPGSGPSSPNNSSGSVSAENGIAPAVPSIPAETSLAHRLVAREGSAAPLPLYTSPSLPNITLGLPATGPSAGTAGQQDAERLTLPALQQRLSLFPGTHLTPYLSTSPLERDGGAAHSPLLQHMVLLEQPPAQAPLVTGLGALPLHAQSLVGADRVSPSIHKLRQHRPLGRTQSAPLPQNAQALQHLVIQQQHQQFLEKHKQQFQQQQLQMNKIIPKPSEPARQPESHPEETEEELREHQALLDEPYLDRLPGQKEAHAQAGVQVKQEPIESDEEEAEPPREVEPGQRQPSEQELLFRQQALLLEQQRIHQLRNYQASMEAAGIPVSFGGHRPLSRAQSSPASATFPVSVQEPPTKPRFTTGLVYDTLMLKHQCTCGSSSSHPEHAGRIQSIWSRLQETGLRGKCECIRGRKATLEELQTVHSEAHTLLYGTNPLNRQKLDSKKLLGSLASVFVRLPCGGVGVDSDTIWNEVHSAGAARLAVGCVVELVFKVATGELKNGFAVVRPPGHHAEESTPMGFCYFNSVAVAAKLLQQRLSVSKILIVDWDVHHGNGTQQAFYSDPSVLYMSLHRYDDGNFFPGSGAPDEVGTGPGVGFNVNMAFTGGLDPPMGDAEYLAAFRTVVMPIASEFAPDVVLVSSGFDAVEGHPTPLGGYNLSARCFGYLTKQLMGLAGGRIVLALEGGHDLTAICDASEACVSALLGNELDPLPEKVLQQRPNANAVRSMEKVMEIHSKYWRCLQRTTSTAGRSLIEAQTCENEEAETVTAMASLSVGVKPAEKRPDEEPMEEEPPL
Histone deacetylase 5, sequence (Q9UQL6 whole entry): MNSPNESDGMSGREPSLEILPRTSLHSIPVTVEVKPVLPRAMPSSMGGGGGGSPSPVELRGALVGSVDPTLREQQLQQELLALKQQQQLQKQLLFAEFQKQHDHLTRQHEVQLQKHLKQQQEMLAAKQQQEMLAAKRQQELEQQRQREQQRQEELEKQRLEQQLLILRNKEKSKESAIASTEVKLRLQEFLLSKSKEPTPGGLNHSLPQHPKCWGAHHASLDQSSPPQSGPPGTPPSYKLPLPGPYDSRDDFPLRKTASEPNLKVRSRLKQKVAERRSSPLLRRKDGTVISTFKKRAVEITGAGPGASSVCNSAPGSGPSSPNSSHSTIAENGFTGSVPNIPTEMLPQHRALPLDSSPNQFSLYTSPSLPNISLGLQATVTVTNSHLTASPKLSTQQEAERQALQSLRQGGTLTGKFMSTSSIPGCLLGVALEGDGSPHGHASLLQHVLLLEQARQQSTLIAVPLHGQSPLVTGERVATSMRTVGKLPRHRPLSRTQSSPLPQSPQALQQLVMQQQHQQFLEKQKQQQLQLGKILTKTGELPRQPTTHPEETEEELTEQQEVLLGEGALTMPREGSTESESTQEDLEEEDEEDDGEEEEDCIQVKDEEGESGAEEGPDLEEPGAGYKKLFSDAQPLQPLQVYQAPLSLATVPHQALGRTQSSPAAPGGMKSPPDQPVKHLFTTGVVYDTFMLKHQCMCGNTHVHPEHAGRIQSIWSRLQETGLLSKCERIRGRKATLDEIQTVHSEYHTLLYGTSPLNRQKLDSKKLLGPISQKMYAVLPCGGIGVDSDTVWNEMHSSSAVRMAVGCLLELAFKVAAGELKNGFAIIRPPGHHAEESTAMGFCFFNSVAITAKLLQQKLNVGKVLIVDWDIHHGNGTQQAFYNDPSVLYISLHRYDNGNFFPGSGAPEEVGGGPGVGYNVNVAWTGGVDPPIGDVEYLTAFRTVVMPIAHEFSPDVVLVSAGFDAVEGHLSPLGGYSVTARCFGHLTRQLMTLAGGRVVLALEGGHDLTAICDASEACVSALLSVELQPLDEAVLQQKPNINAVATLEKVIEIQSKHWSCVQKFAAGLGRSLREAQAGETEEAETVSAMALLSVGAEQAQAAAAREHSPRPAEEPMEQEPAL
Muscarinic acetylcholine receptor M4 (Homo sapiens), sequence (P08173 whole entry): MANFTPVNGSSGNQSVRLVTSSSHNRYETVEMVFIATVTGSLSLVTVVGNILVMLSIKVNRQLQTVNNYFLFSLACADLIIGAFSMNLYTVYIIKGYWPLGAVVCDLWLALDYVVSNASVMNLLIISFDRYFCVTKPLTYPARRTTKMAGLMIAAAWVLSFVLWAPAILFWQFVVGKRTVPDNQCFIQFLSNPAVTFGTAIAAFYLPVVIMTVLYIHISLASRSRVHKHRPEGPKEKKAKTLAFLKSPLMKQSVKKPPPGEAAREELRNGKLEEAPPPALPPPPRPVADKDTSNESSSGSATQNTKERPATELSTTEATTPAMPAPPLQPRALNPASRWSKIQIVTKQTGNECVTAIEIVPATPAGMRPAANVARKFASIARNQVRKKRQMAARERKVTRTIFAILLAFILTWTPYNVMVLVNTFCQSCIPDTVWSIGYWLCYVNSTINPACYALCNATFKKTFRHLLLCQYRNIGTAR

- IC50 (Histone deacetylase 4 [1]): 0.01 µM
- IC50 (Histone deacetylase 5): 0.02 µM
- IC50 [2]: 22 µM
- IC50 [3]: 5 µM
- inhibition (Histone deacetylase 4 [4]): > 80%
- inhibition [5]: > 80%
- inhibition [6]: > 80%
- Kd [7]: > 5 µM
- T>IC50 [8]: 14 h
- fraction unbound [9]: 0.73
- fraction unbound [10]: 0.17
- Stabilty [12]: Stable
SMILES: C[C@H](CN1CCC[C@@H]1C)NC(=O)c1ccc(-c2noc(C(F)(F)F)n2)cc1
- Activity [11]: Toxic
- Activity [13]: Non-Toxic
- Activity [14]: Non-Toxic

From ChEMBL document CHEMBL4680373, “Evaluation of 5-(Trifluoromethyl)-1,2,4-oxadiazole-Based Class IIa HDAC Inhibitors for Huntington's Disease” (ACS Med Chem Lett, 2021)
